Sampled rows, rich in hits. Any-hit rate of the full collection: about 2.7%.
PLK1 inh: blocks human PLK1 kinase activity; P53350; recombinant PLK1 kinase, TR-FRET peptide phosphorylation; inhibition, % at 10 µM; 97,000 compounds, 0.53% hits; AID 619;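 active means inhibition of 50% or more in the single-concentration screen; inactive means inhibition below 50%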
PLK1 PBD inh: Plk1 (human) PBD binding inhibition; P53350; Plk1 PBD phosphopeptide binding, fluorescence polarization; inhibition, %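 (tested at about 20 µM)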; 97,000 compounds, 0.13% hits; AID 693; in the data active means inhibition above about 34%, passing the limit was not always enough
Rev-RRE block: HIV Rev-RRE protein-RNA interaction inhibition; Rev peptide-RRE RNA binding, FRET; inhibition, % at 8 µM; 97,000 compounds, 0.79% hits; AID 704;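 active means inhibition above the screen-wide mean plus 3 SD, cut at about 35% in these data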
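Test system – labelled RRE RNA duplex and labelled Rev peptide · Signal – fluorescein-to-Cy5 FRET, 480 nm excitation · Evaluation – % inhibition of FRET ratio versus controls · Benchmarks – DMSO low control, neomycin B high control · Incubation – 5 min RNA-compound premix plus 15 min binding step, 25 °C · Medium – HEPES pH 7.5 salt buffer with EDTA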
PTPN22 act: increases human PTPN22 phosphatase activity. recombinant LYP, DiFMUP fluorescence; 0 = plate median, 100 = signal doubled. activation, % at 2 µM. 96,000 compounds, 0.11% hits;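 active means activation at 2 µM above a set limit, the mean plus 5 SD, cut at about 37% in these data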
Target sequence (Q9Y2R2 whole entry, looked up): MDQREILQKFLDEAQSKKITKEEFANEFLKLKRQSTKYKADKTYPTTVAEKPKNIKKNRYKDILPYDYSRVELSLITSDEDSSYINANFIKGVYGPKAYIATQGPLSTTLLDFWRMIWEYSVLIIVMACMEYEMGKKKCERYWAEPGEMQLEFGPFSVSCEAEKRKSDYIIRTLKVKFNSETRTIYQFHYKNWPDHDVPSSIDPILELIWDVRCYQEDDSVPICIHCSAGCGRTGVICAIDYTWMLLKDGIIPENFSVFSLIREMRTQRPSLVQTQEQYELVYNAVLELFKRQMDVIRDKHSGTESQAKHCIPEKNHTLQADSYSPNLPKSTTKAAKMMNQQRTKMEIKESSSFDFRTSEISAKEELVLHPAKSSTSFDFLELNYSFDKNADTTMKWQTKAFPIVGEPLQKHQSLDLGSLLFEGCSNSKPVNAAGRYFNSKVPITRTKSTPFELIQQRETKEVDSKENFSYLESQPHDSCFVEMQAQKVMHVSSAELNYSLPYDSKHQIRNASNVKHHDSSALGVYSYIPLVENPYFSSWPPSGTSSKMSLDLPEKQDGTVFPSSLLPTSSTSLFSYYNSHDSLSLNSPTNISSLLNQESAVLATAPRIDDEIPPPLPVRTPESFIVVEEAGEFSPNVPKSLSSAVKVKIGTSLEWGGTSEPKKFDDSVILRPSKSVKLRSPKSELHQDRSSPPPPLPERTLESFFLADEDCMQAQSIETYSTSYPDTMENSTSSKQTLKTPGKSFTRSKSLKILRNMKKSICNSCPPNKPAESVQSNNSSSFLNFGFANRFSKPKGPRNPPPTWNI
PLAP act: activators of human placental alkaline phosphatase. 96,000 compounds, 1.2% hits. purified PLAP enzyme, luminescent substrate read-out; active compounds read high. P05187. activation fold at 20 µM; in the data active means activation fold above about 2
LYP inh 2: inhibitors of human LYP (PTPN22) phosphatase | Q9Y2R2 | recombinant LYP catalytic domain, DiFMUP fluorescence | inhibition, % at 2 µM | 96,000 compounds, 0.21% hits | AID 640;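 active means inhibition at 2 µM at or above a set limit, the screen mean plus 3 SD, cut at about 24% in these data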
PLK1 inh conf: confirmation of human PLK1 kinase inhibitors. shares compounds with PLK1 inh. AID 744. inhibition, % at 10 µM. 210 compounds, 20% hits. recombinant PLK1 kinase, TR-FRET peptide phosphorylation;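 active means inhibition at or above 50% in each of two repeat confirmation tests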
Plk1 interf: counter-screen for Plk1 inhibitors: compound assay interference. shares compounds with PLK1 inh. Plk1 TR-FRET assay interference, compound added post-reaction. inhibition (interference), % at 10 µM. 210 tested, under 10 active. AID 756;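 active means both duplicate runs show 50% or greater inhibition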
Large screens that a line does not name were inactive (follow-up assays come after a bar, where shown).

CC(=O)N1CCc2cc(C(=O)CN3CCC(C)CC3)ccc21	PLK1 inh 82 (no result: PTPN22 act, LYP inh 2) | PLK1 inh conf inactive | Plk1 interf inactive
Cc1ccccc1-c1nc(CS(=O)CC(=O)NCc2ccccc2)c(C)o1 (stereo not given)	PLK1 inh 79 (no result: PTPN22 act, LYP inh 2) | PLK1 inh conf inactive | Plk1 interf inactive
COC(=O)c1[nH]c2ccc(C)cc2c1NC(=O)Oc1ccccc1	none
NC(=O)c1ccc(C(F)(F)F)n(Cc2ccc(Cl)cc2)c1=O	PLK1 inh 81 | PLK1 inh conf 56 | Plk1 interf inactive
NC1=NC2(CCCCC2)n2c(nc3ccccc32)N1	none
CCOc1ccc(OCCSc2nnnn2-c2ccccc2)cc1	none
COC(=O)C1CCN(C(=O)COC(=O)c2n[nH]c3ccccc23)CC1	none (no result: PLAP act)
Cc1nnc(SCC(=O)N2CCN(S(=O)(=O)c3ccc(Cl)cc3)CC2)[nH]c1=O	none
N#Cc1c(-c2ccc3c(c2)OCO3)csc1N	PLK1 inh 72 | PLK1 inh conf 66 | Plk1 interf inactive
O=C(c1cc2ccccn2n1)N1CCCC1	none
COCCn1c(C)cc(C(=O)CSc2nnc3ccccn23)c1C	PLK1 inh 72 (no result: PTPN22 act, LYP inh 2) | PLK1 inh conf inactive | Plk1 interf inactive
Cc1cc(N2CCCC2=O)cc(C)c1S(=O)(=O)NCCOc1ccc(C(C)(C)C)cc1	none (no result: PLAP act)
COc1ccc(CNC(=O)COC(=O)c2n[nH]c3ccccc23)cc1OC	none (no result: PLAP act)
N#C/C(=N\Nc1c(Cl)cccc1Cl)C(=O)NN	PLK1 inh 79 | PLK1 inh conf 77 | Plk1 interf inactive
Cc1[nH]nc2c1C1(CCN(Cc3ccccc3)CC1)C(C#N)=C(N)O2	PLK1 inh 72 | PLK1 inh conf 70 | Plk1 interf inactive
c1coc(-c2nc(-c3ccco3)c(-c3ccco3)nc2-c2ccco2)c1	PLK1 inh 93 | PLK1 inh conf inactive | Plk1 interf inactive
COc1cccc(-c2nc(CS(=O)(=O)CC(=O)N3CCN(c4ccccn4)CC3)c(C)o2)c1	none (no result: PLK1 inh, PLK1 PBD inh, Rev-RRE block, PTPN22 act, LYP inh 2)
CC(=O)N1CCc2ccc(C(=O)CN3CCN(c4cccc(C)c4C)CC3)cc21	none
N#Cc1c(N)c(C#N)c(-c2ccc3c(c2)OCO3)c2c1CCCC2	none (no result: PLK1 inh, PLK1 PBD inh, Rev-RRE block, PTPN22 act, LYP inh 2)
Cc1oc(-c2ccc(Cl)cc2)nc1CN1CCCC(C(=O)NCCCN2CCCC2=O)C1 (stereo not given)	PLK1 inh 73 (no result: PTPN22 act, LYP inh 2) | PLK1 inh conf inactive | Plk1 interf inactive
O=C(NCc1ccc2c(c1)OCO2)Oc1ccccc1	PLK1 inh 83 (no result: PTPN22 act, LYP inh 2) | PLK1 inh conf inactive | Plk1 interf inactive
NC(=O)c1ccc(C(F)(F)F)n(Cc2cccc(Cl)c2)c1=O	PLK1 inh 75 | PLK1 inh conf 62 | Plk1 interf inactive
CCOC(=O)N1CCN(CCC(=O)Nc2ccc(OC)cc2OC)CC1	none (no result: PLAP act)
COCCNC(=O)CS(=O)Cc1nc(-c2ccc(OC)cc2)oc1C (stereo not given)	PLK1 inh 71 (no result: PTPN22 act, LYP inh 2) | PLK1 inh conf inactive | Plk1 interf inactive
CCOC(=O)C1=C(CSc2nc3c(cc2C#N)CN(C)CC3)OC(N)=C(C#N)C1c1ccc(Cl)cc1 (stereo not given)	PLK1 inh 116, Rev-RRE block 58 | PLK1 inh conf inactive | Plk1 interf inactive
CC(=O)N1CCc2cc(C(=O)CN3CCN(C(=O)c4ccco4)CC3)ccc21	PLK1 inh 70 (no result: PTPN22 act, LYP inh 2) | PLK1 inh conf inactive | Plk1 interf inactive
CCOC(=O)N1CCN(C(=O)CS(=O)Cc2nc(-c3cccc(C)c3)oc2C)CC1 (stereo not given)	PLK1 inh 75 (no result: PTPN22 act, LYP inh 2) | PLK1 inh conf inactive | Plk1 interf inactive
N/C(=N\OC(=O)CCc1ccccc1)c1ccc(Br)cc1	none
CCn1cc(/C=C(/C#N)S(=O)(=O)c2ccccc2)cn1	none
O=C(NCCN1C(=O)C2C3C=CC(C3)C2C1=O)Nc1ccc(Br)cc1 (stereo not given)	PLK1 inh 72 (no result: PTPN22 act, LYP inh 2) | PLK1 inh conf inactive | Plk1 interf inactive
CCc1nnc(NC(=O)CN2CCN(c3ccccc3OC)CC2)s1	none
Cc1c(C(=O)OC(C)C)sc2nc[nH]c(=O)c12	PLK1 inh 77 | PLK1 inh conf 69 | Plk1 interf inactive
CC(C)(C)C(=O)N1CCc2cc(-c3csc(N)n3)ccc21	none
COc1ccc(CC(=O)OCn2nnc3ccccc3c2=O)cc1	none (no result: PLAP act)
COc1cccc(-c2nc(CS(=O)CC(=O)NCc3ccc4c(c3)OCO4)c(C)o2)c1 (stereo not given)	PLK1 inh 75 (no result: PTPN22 act, LYP inh 2) | PLK1 inh conf inactive | Plk1 interf inactive
Cc1nc2ccc(NC(=O)c3cccs3)cc2c(=O)n1Cc1ccc(Cl)cc1	PLK1 inh 123 | PLK1 inh conf inactive | Plk1 interf inactive
O=c1[nH]cnc2scc(-c3cccs3)c12	PLK1 inh 73 (no result: PLAP act) | PLK1 inh conf 65 | Plk1 interf inactive
COC(=O)c1sc2nc[nH]c(=O)c2c1C	PLK1 inh 74 | PLK1 inh conf 71 | Plk1 interf inactive
CCOc1cc(C2C(C(=O)OC(C)C)=C(C)N=C3SCCC(=O)N32)ccc1OC(C)=O (stereo not given)	none
C=CCNC(=O)c1nn2cccnc2c1Cl	PLK1 inh 130 | PLK1 inh conf inactive | Plk1 interf inactive
C=CCn1c(SCC(=O)Nc2nc(C)cs2)nnc1C(C)NC(=O)c1ccccc1Cl (stereo not given)	none (no result: PLAP act)
Cc1ccc(Cn2nnc3c(=O)[nH]c(C4CCCN(C(=O)Nc5ccc(F)cc5)C4)nc32)cc1 (stereo not given)	none
O=C(Nc1cccn(Cc2c(Cl)cccc2Cl)c1=O)c1ccc(Cl)cc1Cl	none
CCN(Cc1ccccc1)Cc1c(F)cccc1F	none
O=c1[nH]cnc2sc(-c3ccccc3)cc12	PLK1 inh 78 | PLK1 inh conf 68 | Plk1 interf inactive
N#C/C(=C\c1ccc(-c2ccccc2)o1)C(=O)Nn1cnnc1	none
CCN(CC)S(=O)(=O)c1ccc(C(=O)OCCN2C(=O)CCC2=O)cc1	PLK1 inh 74 (no result: PTPN22 act, LYP inh 2) | PLK1 inh conf inactive | Plk1 interf inactive
Cn1c(=O)oc2cc(S(=O)(=O)NCCC(=O)N3CC=C(c4ccccc4)CC3)ccc21	none
Cc1cc(C)n2nc(-c3sccc3-n3c(C)ccc3C)cc2n1	none
Cc1cc(NC(=O)c2ccc(NC(=O)CC(C)C)cc2)no1	none
O=[N+]([O-])c1ccc(N2CCN(CCOc3nonc3-c3ccccc3)CC2)c(Cl)c1	none
O=c1cc(N2CCOCC2)[nH]c(=O)n1-c1ccc(Cl)cc1	PLK1 inh 74 (no result: PTPN22 act, LYP inh 2) | PLK1 inh conf inactive | Plk1 interf inactive
CCCCc1nc2n[nH]c(N)c2c2c1CSC(C)(C)C2	PLK1 inh 70 | PLK1 inh conf inactive | Plk1 interf inactive

Screening results: PubChem, several laboratories
